Assay results published in ChEMBL document CHEMBL4321861, “An Underlying Mechanism of Dual Wnt Inhibition and AMPK Activation: Mitochondrial Uncouplers Masquerading as Wnt Inhibitors” (J Med Chem, 2019).
Calls of active or inactive are those of the source. No cut-off for these calls is given here.

Key:
[1] = target: T1, AMP-activated protein kinase, AMPK (Homo sapiens) (UniProt P54646+O43741+P54619+Q9UGJ0+Q9Y478+Q13131+Q9UGI9); assay: Activation of AMPK (unknown origin) assessed as increase in AMPK phosphorylation at T172 residue at 3 uM by Western blot analysis; assay type: protein-complex assay
Method in brief: (§1)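 Cells lysed in 50 mM HEPES, 100 mM NaCl, 2 mM EDTA, 1% glycerol, 50 mM NaF, 1 mM Na3VO4, 1% Triton X-100 with protease inhibitors. Western blot probed for total and phospho-AMPK and total and phospho-ACC, with actin loading control. Compounds given in DMSO. At least three independent repeats.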

Liver [2] = assay: Uncoupling of mitochondrial oxidative phosphorylation in mouse liver mitochondria assessed as increase in oxygen consumption rate in presence of oligomycin A by seahorse XFe96 analyser based assay
Method in brief: (§2)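 Mouse liver mitochondria isolated by differential centrifugation in mannitol/sucrose/HEPES/EGTA buffer, pH 7.2. Loaded at 6 μg/well in KCl/HEPES/MgCl2/KH2PO4 respiration buffer, pH 7.2, at 37 °C. OCR measured on XFe96.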

[3] = target: T1, AMP-activated protein kinase, AMPK (Homo sapiens); assay: Activation of AMPK (unknown origin) assessed as […] phosphorylation at S79 residue at 3 uM by Western blot analysis; assay type: protein-complex assay; method in brief: as §1
HEK293 [4] = assay: Inhibition of LiCl-activated Wnt signaling in HEK293 cells at 3 uM by TOPFlash reporter gene assay; assay type: cell-based; conditions: Homo sapiens
Method in brief: (§3)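 Stable HEK293T Super 8xTOPFlash reporter line (pGL4.83 backbone, puromycin-selected), stimulated with 25 mM LiCl to stabilize β-catenin. Treated with compound in DMSO or DMSO. Luciferase read in 96- or 24-well format. AMPK inhibitor compound C used at 5 μM where applied. At least three independent repeats.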

Homo sapiens [5] = species: Homo sapiens; assay: Inhibition of Wnt in human SW620 cells assessed as reduction in cyclin-D1 expression at 1 uM by Western blot analysis; assay type: cell-based
Method in brief: (§4)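 Colorectal cancer cells (DLD-1, LS174T, SW620) treated with a compound dose series in DMSO. Lysates immunoblotted for Axin2, c-Myc and cyclin D1. At least three independent repeats.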

HEK293 [6] = assay: Inhibition of LiCl-activated Wnt signaling in HEK293 cells at 0.3 to 3 uM by TOPFlash reporter gene assay; assay type: cell-based; conditions: Homo sapiens; method in brief: as §3
Homo sapiens [7] = species: Homo sapiens; assay: Inhibition of Wnt in human DLD1 cells assessed as reduction in Axin2 expression at 1 to 3 uM by Western blot analysis; assay type: cell-based; method in brief: as §4
Homo sapiens [8] = species: Homo sapiens; assay: Inhibition of Wnt in human SW620 cells assessed as reduction in Axin2 expression at 1 uM by Western blot analysis; assay type: cell-based; method in brief: as §4
Homo sapiens [9] = species: Homo sapiens; assay: Inhibition of Wnt in human DLD1 cells assessed as reduction in c-Myc expression at 1 to 3 uM by Western blot analysis; assay type: cell-based; method in brief: as §4
LS174T [10] = assay: Induction of mitochondrial membrane potential disruption in human LS174T cells measured after 2 hrs by TMRM staining based fluorescence microscopic analysis; conditions: Mitochondria
Method in brief: (§5)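 Cells grown one day in 24-well plates: DLD-1 in DMEM + 10% serum, LS174T in RPMI1640 + 5% serum. Treated 2 h with compound in DMSO or DMSO, then stained with 100 nM TMRM for 15 min. Rinsed once with PBS and imaged by fluorescence microscopy at 568 nm.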

LS174T [11] = assay: Inhibition of Wnt in human LS174T cells assessed as reduction in Axin2 expression at 1 uM by Western blot analysis; assay type: cell-based; method in brief: as §4
Homo sapiens [12] = species: Homo sapiens; assay: Inhibition of Wnt in human DLD1 cells assessed as reduction in cyclin-D1 expression at 1 to 3 uM by Western blot analysis; assay type: cell-based; method in brief: as §4
[13] = target: T1, AMP-activated protein kinase, AMPK (Homo sapiens); assay: Activation of AMPK in human LS174T cells assessed as […] phosphorylation at S79 residue at 3 uM by Western blot analysis; assay type: cell-based; method in brief: as §1
LS174T [14] = assay: Inhibition of Wnt in human LS174T cells assessed as reduction in c-Myc expression at 1 uM by Western blot analysis; assay type: cell-based; method in brief: as §4
HEK293 [15] = assay: Inhibition of LiCl-activated Wnt signaling in HEK293 cells at 3 uM in presence of AMPK inhibitor compound C by TOPFlash reporter gene assay; assay type: cell-based; conditions: Homo sapiens; method in brief: as §3
DLD-1 [16] = assay: Cytotoxicity against human DLD1 cells assessed as reduction in cell viability by Vi-Cell XR cell viability analyzer-based assay; assay type: functional
Method in brief: (§6)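 Colon cancer cells plated at 3.5×10^4 per well in 12-well plates. LS174T were in EMEM + 10% FBS; DLD-1 were in DMEM + 10% FBS. After 24 h, compound in DMSO added (DMSO control). Cell number and viability counted on a Vi-Cell XR analyzer. Triplicate wells.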

LS174T [17] = assay: Inhibition of Wnt in human LS174T cells assessed as reduction in cyclin-D1 expression at 1 uM by Western blot analysis; assay type: cell-based; method in brief: as §4
DLD-1 [18] = assay: Induction of mitochondrial membrane potential disruption in human DLD1 cells measured after 2 hrs by TMRM staining based fluorescence microscopic analysis; conditions: Mitochondria; method in brief: as §5
HEK293 [19] = assay: Effect on FOP reporter expression in LiCl-induced HEK293T cells incubated for 24 hrs by luciferase reporter gene assay; assay type: functional, cell-based; conditions: Homo sapiens
Method in brief: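 HEK293T cells transiently transfected with Super 8x TOPFlash or 8x FOPFlash plus control Renilla reporter. Wnt signaling activated with LiCl or Wnt3A. Cells treated with DMSO or compound in DMSO. Luciferase activity read.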

LS174T [20] = assay: Cytotoxicity against human LS174T cells assessed as reduction in cell viability by Vi-Cell XR cell viability analyzer-based assay; assay type: functional; method in brief: as §6
Homo sapiens [21] = species: Homo sapiens; assay: Inhibition of Wnt in human SW620 cells assessed as reduction in c-Myc expression at 1 uM by Western blot analysis; assay type: cell-based; method in brief: as §4
[22] = target: T1, AMP-activated protein kinase, AMPK (Homo sapiens); assay: Activation of AMPK in human LS174T cells assessed as increase in AMPK phosphorylation at T172 residue at 3 uM by Western blot analysis; assay type: cell-based; method in brief: as §1
HEK293 [23] = assay: Inhibition of LiCl-activated Wnt signaling in HEK293 cells at 10 uM by TOPFlash reporter gene assay; assay type: cell-based; conditions: Homo sapiens; method in brief: as §3
DLD-1 [24] = assay: Inhibition of mitochondrial oxidative phosphorylation in human DLD1 cells assessed as reduction in oxygen consumption rate by seahorse XFe96 analyser based assay; conditions: Mitochondria
Method in brief: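 DLD-1 cells, ~3×10^4 per well, seeded a day ahead; medium switched to Seahorse XF modified medium with 25 mM glucose and 1 mM pyruvate. Mitochondrial stress test: 1 μM oligomycin A, test compound in DMSO in place of FCCP, then 1.0 μM rotenone plus 1.0 μM antimycin A. OCR recorded; ATP production rate by real-time ATP rate assay.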

Liver [25] = assay: Uncoupling of mitochondrial oxidative phosphorylation in mouse liver mitochondria assessed as increase in oxygen consumption rate at 1 to 5 uM in presence of oligomycin A by seahorse XFe96 analyser based assay; method in brief: as §2
DLD-1 [26] = assay: Uncoupling of mitochondrial oxidative phosphorylation in human DLD1 cells assessed as increase in oxygen consumption rate at 3 uM in presence of oligomycin A by seahorse XFe96 analyser based assay; conditions: Mitochondria
Method in brief: (§7)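 DLD-1 cells, about 3×10^4 per XF96 well, in XF medium with 25 mM glucose and 1 mM pyruvate. Mito stress sequence: oligomycin A 1 μM, then test compound 3 μM in DMSO in place of FCCP (FCCP 1 μM as control), then rotenone/antimycin A 1 μM each. Oxygen consumption rate recorded.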

HEK293 [27] = assay: Inhibition of LiCl-activated Wnt signaling in HEK293 cells by TOPFlash reporter gene assay; assay type: cell-based; conditions: Homo sapiens; method in brief: as §3
[28] = target: T1, AMP-activated protein kinase, AMPK (Homo sapiens); assay: Activation of AMPK in human LS174T cells assessed as increase in AMPK phosphorylation at T172 residue by Western blot analysis; assay type: cell-based; method in brief: as §1
[29] = target: T1, AMP-activated protein kinase, AMPK (Homo sapiens); assay: Activation of AMPK in human LS174T cells assessed as […] phosphorylation at S79 residue by Western blot analysis; assay type: cell-based; method in brief: as §1
[30] = target: T1, AMP-activated protein kinase, AMPK (Homo sapiens); assay: Activation of AMPK in human LS174T cells assessed as increase in AMPK phosphorylation at T172 residue at 3 uM measured within 15 mins by Western blot analysis; assay type: cell-based; method in brief: as §1
LS174T [31] = assay: Inhibition of LiCl-induced Wnt signaling in human LS174T cells assessed as reduction in beta-catenin accumulation; assay type: cell-based
DLD-1 [32] = assay: Uncoupling of mitochondrial oxidative phosphorylation in human DLD1 cells at 3 uM in presence of oligomycin A by seahorse XFe96 analyser based assay; conditions: Mitochondria; method in brief: as §7
DLD-1 [33] = assay: Induction of mitochondrial dysfunction in human DLD1 cells assessed as reduction in mitochondrial ATP production at 3 uM by Seahorse XF real-time assay; conditions: Mitochondria
Method in brief: (§8)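 About 3×10^4 cells seeded per well in XF96 plates. Next day medium switched to Seahorse XF medium with 25 mM glucose and 1 mM pyruvate. Compound given at 3 μM in DMSO; FCCP 1 μM as reference. Mitochondrial and glycolytic ATP production rates measured by XF Real-Time ATP Rate Assay.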

LS174T [34] = assay: Induction of mitochondrial dysfunction in human LS174T cells assessed as increase in glycolytic ATP production at 3 uM by Seahorse XF real-time assay; conditions: Mitochondria; method in brief: as §8
DLD-1 [35] = assay: Induction of mitochondrial dysfunction in human DLD1 cells assessed as increase in glycolytic ATP production at 3 uM by Seahorse XF real-time assay; conditions: Mitochondria; method in brief: as §8
LS174T [36] = assay: Induction of mitochondrial dysfunction in human LS174T cells assessed as reduction in mitochondrial ATP production at 3 uM by Seahorse XF real-time assay; conditions: Mitochondria; method in brief: as §8
[37] = target: T1, AMP-activated protein kinase, AMPK (Homo sapiens); assay: Activation of AMPK in human LS174T cells assessed as […] phosphorylation at S79 residue at 3 uM measured within 15 mins by Western blot analysis; assay type: cell-based; method in brief: as §1

O=[N+]([O-])c1ccc(NS(=O)(=O)c2cc(Cl)ccc2Cl)c2ccccc12
Activity [1]: Active
Activity (Liver [2]): Dose-dependent effect
Activity [3]: Active
inhibition (HEK293 [4]): Active

O=C(Nc1ccc(C(F)(F)F)cc1)Nc1cc(F)c(F)c(F)c1
inhibition (Homo sapiens [5]): Active
inhibition (HEK293 [6]): Active
inhibition (Homo sapiens [7]): Active
inhibition (Homo sapiens [8]): Active
inhibition (Homo sapiens [9]): Active
Activity (LS174T [10]): Active
inhibition (LS174T [11]): Active
inhibition (Homo sapiens [12]): Active
Activity [13]: Active
inhibition (LS174T [14]): Active
inhibition (HEK293 [15]): Active
IC50 (DLD-1 [16]): 540 nM
inhibition (LS174T [17]): Active
Activity (DLD-1 [18]): Active
Activity (HEK293 [19]): inactive
IC50 (LS174T [20]): 550 nM
inhibition (Homo sapiens [21]): Active
Activity [22]: Active

N#Cc1c(O)c2c(-c3ccc(-c4ccccc4O)cc3)csc2[nH]c1=O
inhibition (HEK293 [23]): inactive

CC[C@@H]1/C=C/C=C/C[C@H](C)[C@@H](O)[C@](C)(O)C(=O)[C@H](C)[C@@H](O)[C@H](C)C(=O)[C@H](C)[C@@H](O)[C@H](C)/C=C/C(=O)O[C@H]2[C@@H](C)[C@@H](CC1)O[C@@]1(CC[C@@H](C)[C@@H](C[C@@H](C)O)O1)[C@@H]2C
inhibition (DLD-1 [24]): Active

C=C(C)[C@H]1Cc2c(ccc3c2O[C@@H]2COc4cc(OC)c(OC)cc4[C@@H]2C3=O)O1
inhibition (DLD-1 [24]): Active

CCCCCCC1C(=O)O[C@H](C)[C@H](NC(=O)c2cccc(NC=O)c2O)C(=O)O[C@@H](C)[C@@H]1OC(=O)CC(C)C (stereo not given in full)
inhibition (DLD-1 [24]): Active

CN(c1ccc([N+](=O)[O-])c2ccccc12)S(=O)(=O)c1cc(Cl)ccc1Cl
Activity [1]: inactive
Activity (Liver [25]): inactive
Activity [3]: inactive
inhibition (HEK293 [4]): inactive
Activity (DLD-1 [26]): inactive

Cc1cc([N+](=O)[O-])ccc1N(C)S(=O)(=O)c1cc(Cl)ccc1Cl
Activity [1]: inactive
Activity (Liver [25]): inactive
Activity [3]: inactive
inhibition (HEK293 [4]): inactive

O=C1[C@H](Cc2ccc(O)cc2)N2C(=O)CCN(C(=O)NCc3ccccc3)[C@H]2CN1Cc1cccc2ccccc12
inhibition (HEK293 [27]): Active
Activity [28]: inactive
Activity [29]: inactive

Cc1cc([N+](=O)[O-])ccc1NS(=O)(=O)c1cc(Cl)ccc1Cl
Activity [30]: Active
inhibition (LS174T [31]): Active
Activity (LS174T [10]): Active
Activity (Liver [2]): Dose-dependent effect
Activity (DLD-1 [32]): Active
Activity (DLD-1 [33]): Active
Activity (LS174T [34]): Active
Activity (DLD-1 [35]): Active
Activity (LS174T [36]): Active
Activity [37]: Active
Activity (DLD-1 [18]): Active
Activity (DLD-1 [26]): Active
